Assay results published in ChEMBL document CHEMBL4138056, “T- and B-cell immunosuppressive activity of novel α-santonin analogs with humoral and cellular immune response in Balb/c mice” (Medchemcomm, 2017).

Columns and labels:
B-cell line [1] = test: Immunosuppressive activity in Balb/c mouse B cells assessed as inhibition of LPS-induced cell proliferation at 10 uM after 48 hrs by MTT assay relative to control; assay type: functional
Outline: (§1)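 Balb/c spleen single-cell suspension, RBCs lysed with tris-ammonium chloride, viability by trypan blue; 1×10^6 cells/mL stimulated with LPS (10 μg/mL) for B cells, test agent 1, 10 or 100 μM, 48 h at 37 °C, 5% CO2. MTT 4 h, DMSO solubilization, OD 540 nm; % change vs mitogen control; triplicate, three separate experiments.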

B-cell line [2] = test: Immunosuppressive activity in Balb/c mouse B cells assessed as inhibition of LPS-induced cell proliferation at 1 uM after 48 hrs by MTT assay relative to control; assay type: functional; outline: as §1
B-cell line [3] = test: Immunostimulant activity in Balb/c mouse B cells assessed as induction of LPS-induced cell proliferation at 100 uM after 48 hrs by MTT assay relative to control; assay type: cell-based; outline: as §1
Murine T-cell line [4] = test: Cytotoxicity against Balb/c mouse T cells assessed as decrease in cell survival at 100 uM by MTT assay; assay type: cell-based
Outline: (§2)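 Balb/c splenocytes (RBC lysed with tris-ammonium chloride, trypan blue viability) seeded at 1×10^6 cells/mL with Con A or LPS (10 μg/mL each) and test agent at 1, 10 or 100 μM for 48 h at 37 °C, 5% CO2; MTT added for 4 h, formazan dissolved in DMSO, OD 540 nm. Cytotoxicity scored +/−; triplicate, three separate experiments.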

Murine T-cell line [5] = test: Cytotoxicity against Balb/c mouse T cells assessed as decrease in cell survival at 10 uM by MTT assay; assay type: cell-based; outline: as §2
Murine T-cell line [6] = test: Cytotoxicity against Balb/c mouse T cells assessed as decrease in cell survival at 1 uM by MTT assay; assay type: cell-based; outline: as §2
B-cell line [7] = test: Cytotoxicity against Balb/c mouse B cells assessed as decrease cell survival at 100 uM by MTT assay; assay type: cell-based; outline: as §2
B-cell line [8] = test: Cytotoxicity against Balb/c mouse B cells assessed as decrease cell survival at 10 uM by MTT assay; assay type: cell-based; outline: as §2
B-cell line [9] = test: Cytotoxicity against Balb/c mouse B cells assessed as decrease cell survival at 1 uM by MTT assay; assay type: cell-based; outline: as §2
Murine T-cell line [10] = test: Immunostimulant activity in Balb/c mouse T cells assessed as induction of ConA-induced cell proliferation at 100 uM after 48 hrs by MTT assay relative to control
Murine T-cell line [11] = test: Immunosuppressive activity in Balb/c mouse T cells assessed as inhibition of ConA-induced cell proliferation at 1 uM after 48 hrs by MTT assay relative to control
Murine T-cell line [12] = test: Immunosuppressive activity in Balb/c mouse T cells assessed as inhibition of ConA-induced cell proliferation at 10 uM after 48 hrs by MTT assay relative to control
B-cell line [13] = test: Immunosuppressive activity in Balb/c mouse B cells assessed as inhibition of LPS-induced cell proliferation at 100 uM after 48 hrs by MTT assay relative to control; assay type: functional; outline: as §1
Murine T-cell line [14] = test: Immunosuppressive activity in Balb/c mouse T cells assessed as inhibition of ConA-induced cell proliferation at 100 uM after 48 hrs by MTT assay relative to control

Row | Compound | inhibition at 10 µM (B-cell line [1]) | inhibition at 1 µM (B-cell line [2]) | Activity (B-cell line [3]) | Activity (Murine T-cell line [4]) | Activity (Murine T-cell line [5]) | Activity (Murine T-cell line [6]) | Activity (B-cell line [7]) | Activity (B-cell line [8]) | Activity (B-cell line [9]) | Activity (Murine T-cell line [10]) | inhibition at 1 µM (Murine T-cell line [11]) | inhibition at 10 µM (Murine T-cell line [12]) | inhibition at 100 µM (B-cell line [13]) | inhibition at 100 µM (Murine T-cell line [14])
1 | Cc1cc(O)c(C)c2c1CC[C@H]1[C@H](C)C(=O)O[C@@H]21 | 24.9% | 23.3% | 38.25% | Toxic | Toxic | Toxic | Toxic | Toxic | Toxic | 58.13% | 22.1% | 27.4% | – | –
2 | CCCCCOc1cc(C)c2c(c1C)[C@@H]1OC(=O)[C@@H](C)[C@@H]1CC2 | 32.4% | 29.5% | – | Toxic | Toxic | Toxic | Toxic | Toxic | Toxic | – | 11.1% | 33.1% | 9.59% | 29.4%
3 | CCCOc1cc(C)c2c(c1C)[C@@H]1OC(=O)[C@@H](C)[C@@H]1CC2 | 49% | 47% | – | Toxic | Toxic | Non-Toxic | Toxic | Toxic | Non-Toxic | 36% | 33% | 41% | 43% | –
4 | CCCCOc1cc(C)c2c(c1C)[C@@H]1OC(=O)[C@@H](C)[C@@H]1CC2 | 33.3% | 25.2% | – | Non-Toxic | Non-Toxic | Non-Toxic | Non-Toxic | Non-Toxic | Non-Toxic | – | 32% | 51% | 39% | 33.8%
5 | CCCCCC(=O)Oc1cc(C)c2c(c1C)[C@@H]1OC(=O)[C@@H](C)[C@@H]1CC2 | 26% | 22.9% | 7.29% | Toxic | Toxic | Non-Toxic | Toxic | Toxic | Non-Toxic | – | 39.4% | 46% | – | 78.9%
6 | Cc1cc(OC(=O)c2ccccc2)c(C)c2c1CC[C@H]1[C@H](C)C(=O)O[C@@H]21 | 43.8% | 18.8% | – | Non-Toxic | Non-Toxic | Non-Toxic | Non-Toxic | Non-Toxic | Non-Toxic | 23.94% | 71.8% | 39.4% | 17.7% | –
7 | CCOc1cc(C)c2c(c1C)[C@@H]1OC(=O)[C@@H](C)[C@@H]1CC2 | 1% | 35% | – | Toxic | Toxic | Non-Toxic | Toxic | Toxic | Non-Toxic | 16% | 28% | 5% | 46% | –
8 | Cc1cc(OCc2ccc(Cl)cc2)c(C)c2c1CC[C@H]1[C@H](C)C(=O)O[C@@H]21 | 37% | 37% | – | Toxic | Non-Toxic | Non-Toxic | Toxic | Non-Toxic | Non-Toxic | – | 15% | 33% | 28% | 45%
